{"source": "BindingDB's records for doi:10.1021/jm030913e", "about": "(Ucb Pharma, 2004)", "data": [{"target": "Synaptic vesicle glycoprotein 2A (Rattus norvegicus, UniProt Q02563)", "sequence (Q02563 whole entry)": "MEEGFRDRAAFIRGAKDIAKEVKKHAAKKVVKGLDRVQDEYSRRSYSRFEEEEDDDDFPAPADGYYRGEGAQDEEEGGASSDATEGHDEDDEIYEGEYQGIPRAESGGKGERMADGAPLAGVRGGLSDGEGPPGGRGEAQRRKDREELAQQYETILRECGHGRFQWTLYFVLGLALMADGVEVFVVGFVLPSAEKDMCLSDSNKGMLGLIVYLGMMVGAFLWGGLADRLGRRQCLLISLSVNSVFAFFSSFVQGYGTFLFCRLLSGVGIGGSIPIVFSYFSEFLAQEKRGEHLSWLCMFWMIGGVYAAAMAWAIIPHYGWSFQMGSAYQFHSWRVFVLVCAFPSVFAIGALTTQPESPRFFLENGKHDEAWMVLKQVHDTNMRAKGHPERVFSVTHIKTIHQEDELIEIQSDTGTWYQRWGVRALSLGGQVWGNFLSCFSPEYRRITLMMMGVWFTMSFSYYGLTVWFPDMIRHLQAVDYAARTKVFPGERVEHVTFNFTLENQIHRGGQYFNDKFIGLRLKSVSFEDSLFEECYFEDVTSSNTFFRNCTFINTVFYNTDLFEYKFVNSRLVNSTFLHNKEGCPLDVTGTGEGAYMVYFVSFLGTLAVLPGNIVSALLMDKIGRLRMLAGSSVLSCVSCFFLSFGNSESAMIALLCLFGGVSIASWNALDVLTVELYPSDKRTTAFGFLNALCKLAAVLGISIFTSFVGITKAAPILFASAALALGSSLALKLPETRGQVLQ", "experiment": "In vitro inhibitory activity against [3H](2S)-2-[4-(3-azidophenyl)-2-oxopyrrolidin-1-yl]butanamide binding to levetiracetam binding site", "method_in_brief": "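Rat cerebral cortex membranes (male Sprague-Dawley, 200–250 g), homogenised in Tris-HCl/sucrose at 4 °C, washed, preincubated 15 min at 37 °C. Binding: 4 °C for 120 min in 50 mmol/L Tris-HCl pH 7.4 with 2 mmol/L MgCl2, 1–2 × 10^-9 mol/L tritiated azidophenyl radioligand, rising test concentrations. Nonspecific binding with 10^-3 mol/L levetiracetam. Rapid filtration, scintillation counting. pIC50 is the mean of two independent determinations.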", "units": {"IC50": "µM"}, "values": [{"smiles": "CC[C@@H](C(=O)NC)N1CCCC1=O", "IC50": 12.5}, {"smiles": "CCCCCCCN(C(=O)Cc1ccc(OC)cc1)C(CC)C(N)=O", "note": "(stereo unspecified)", "IC50": 2.51}, {"smiles": "CCCCN(C(=O)CC)[C@@H](CC)C(N)=O", "IC50": 9.99}, {"smiles": "CCC(C(N)=O)N1CC(COC)CC1=O", "note": "(stereo unspecified)", "IC50": 1.58}, {"smiles": "CC[C@@H](C(N)=O)N1CC(CC2CC2)CC1=O", "note": "(stereo partly specified)", "IC50": 0.125}, {"smiles": "CCCCC1CC(=O)N(C(CC)C(N)=O)C1", "note": "(stereo unspecified)", "IC50": 0.398}, {"smiles": "CC[C@H](C(N)=O)N1CCCC1=O", "note": "[Levitiracetam]", "IC50": "< 999"}, {"smiles": "CC[C@@H](C(N)=O)N1CC(CC(C)(C)C)CC1=O", "note": "(stereo partly specified)", "IC50": 0.794}, {"smiles": "CC[C@@H](C(N)=O)N1C[C@H](CCl)CC1=O", "IC50": 0.199}, {"smiles": "CC[C@@H](C(N)=O)N1CC(NC(=O)OC)CC1=O", "note": "(stereo partly specified)", "IC50": 1.58}, {"smiles": "CC[C@@H](C(N)=O)N(C)C(C)=O", "IC50": 15.8}, {"smiles": "CCC(C(N)=O)N1CC(C(C)C)CC1=O", "note": "(stereo unspecified)", "IC50": 3.98}, {"smiles": "CCC[C@H](C(N)=O)N1CCCC1=O", "IC50": 999}, {"smiles": "CCC[C@H]1CC(=O)N([C@@H](CC)C(N)=O)C1", "IC50": 0.251}, {"smiles": "CCCCCCCCN(C(=O)Cc1ccc(Cl)cc1)C(CC)C(N)=O", "note": "(stereo unspecified)", "IC50": 1.99}, {"smiles": "CC[C@@H](C(=O)NO)N1CCCC1=O", "IC50": 1.99}, {"smiles": "CC[C@@H](C(N)=O)N1CCCC1=O", "note": "[UCB-22059]", "IC50": 0.794}, {"smiles": "CCC(C(N)=O)N1C(=O)CCC1(C)C", "note": "(stereo unspecified)", "IC50": 63}, {"smiles": "CC[C@@H](C(N)=O)N1CCC(C)C1=O", "note": "(stereo partly specified)", "IC50": 19.9}, {"smiles": "CCCCCCCCN(C(=O)CC)C(CC)C(N)=O", "note": "(stereo unspecified)", "IC50": 3.98}, {"smiles": "NC(=O)CN1CCCC1=O", "note": "[2-(2-oxopyrrolidin-1-yl)acetamide]", "IC50": 39.8}, {"smiles": "CCCCCN(C(=O)CC)C(CC)C(N)=O", "note": "(stereo unspecified)", "IC50": 1.99}, {"smiles": "CCC(C(N)=O)N1CC(Cc2ccccc2)CC1=O", "note": "(stereo unspecified)", "IC50": 2.51}, {"smiles": "CC[C@@H](C(N)=O)N1C[C@H](C)CC1=O", "IC50": 1.25}, {"smiles": "CC(C)C(C(N)=O)N1CCCC1=O", "note": "(stereo unspecified)", "IC50": 19.9}, {"smiles": "CC[C@@H](C(N)=O)N1C[C@H](CN=[N+]=[N-])CC1=O", "IC50": 0.0794}, {"smiles": "CC[C@@H](C(N)=O)N1C[C@H](CBr)CC1=O", "IC50": 0.251}, {"smiles": "CCC(C(=O)N(C)O)N1CCCC1=O", "note": "(stereo unspecified)", "IC50": 19.9}, {"smiles": "CCCC1(C)CC(=O)N([C@@H](CC)C(N)=O)C1", "note": "(stereo partly specified)", "IC50": 0.398}, {"smiles": "CCC(C(=O)NN)N1CCCC1=O", "note": "(stereo unspecified)", "IC50": 6.3}, {"smiles": "C[C@@H](C(N)=O)N1CCCC1=O", "IC50": 3.16}, {"smiles": "CC[C@@H](C(N)=O)N1C[C@H](CF)CC1=O", "IC50": 1.25}, {"smiles": "CCC[C@@H]1CC(=O)N([C@@H](CC)C(N)=O)C1", "note": "[UCB-34714]", "IC50": 0.1}, {"smiles": "CC[C@@H](C(N)=O)N1C[C@H](CO[N+](=O)[O-])CC1=O", "IC50": 0.1}, {"smiles": "CC[C@@H](C(N)=O)N1C[C@H](CI)CC1=O", "IC50": 0.158}, {"smiles": "CCC[C@@H](C(N)=O)N1CCCC1=O", "IC50": 5.01}, {"smiles": "CC[C@@H](C(=N)N)N1CCCC1=O", "IC50": 12.5}, {"smiles": "CC[C@@H](C(N)=O)N1C[C@H](CSC)CC1=O", "IC50": 0.125}, {"smiles": "CCCCCC1CC(=O)N(C(CC)C(N)=O)C1", "note": "(stereo unspecified)", "IC50": 1.25}, {"smiles": "CCC1CC(=O)N([C@@H](CC)C(N)=O)C1", "note": "(stereo partly specified)", "IC50": 1.25}, {"smiles": "CC[C@@H](C(N)=O)N1C(=O)CCC1C", "note": "(stereo partly specified)", "IC50": 2.51}]}]}
